Most compounds without a hit are left out; they make up all but 0.59% or so of the library.
OXTR agonist: activates the human oxytocin receptor. P30559. CHO-OTR cells, Fluo-8 calcium fluorescence; normalized: DMSO 0%, oxytocin 100%. activation, % at 3 µM. 320,000 tested, 0.32% active;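 active = activation above the mean of all tested compounds plus 3 SD, cutoff set per screening run, cut at about 20% in these data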;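 also: peak over basal fluorescence ratio from a 100 s FLIPR kinetic read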
V1R ag counter: V1a receptor agonism, counter-screen for OXTR agonists | P37288 | 320,000 tested, 0.25% active | AID 2797 | activation, % at 3 µM | CHO-V1R cells, Fluo-8 calcium fluorescence, agonist mode; 0% DMSO, 100% 3 nM vasopressin;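 active = activation above the mean activation of all tested compounds plus 3 SD, per screening run, cut at about 20% in these data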;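 also: signal is peak over basal fluorescence ratio across a 100 second FLIPR read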
Target sequence (P37288 whole entry, looked up): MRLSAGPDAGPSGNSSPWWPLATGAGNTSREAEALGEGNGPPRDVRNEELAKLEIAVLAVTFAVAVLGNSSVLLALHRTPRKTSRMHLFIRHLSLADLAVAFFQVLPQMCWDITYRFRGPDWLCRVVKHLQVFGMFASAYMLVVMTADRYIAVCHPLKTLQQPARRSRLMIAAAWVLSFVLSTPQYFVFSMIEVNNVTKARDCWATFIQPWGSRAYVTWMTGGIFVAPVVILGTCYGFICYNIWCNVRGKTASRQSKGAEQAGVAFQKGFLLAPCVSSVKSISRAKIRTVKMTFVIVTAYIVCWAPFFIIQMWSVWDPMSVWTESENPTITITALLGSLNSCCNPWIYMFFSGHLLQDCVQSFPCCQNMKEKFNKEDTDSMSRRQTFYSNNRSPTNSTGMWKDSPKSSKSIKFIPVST
OXTR potentiator: potentiates the human oxytocin receptor response. CHO-OTR cells, Fluo-8 calcium fluorescence, potentiator mode; 0% = oxytocin EC15, 100% = EC100. activation, % at 3 µM. 320,000 tested, 0.061% active. AID 2445;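 active = activation above that plate's cutoff, the mean activation of tested compounds plus 3 SD, cut at about 6.6% in these data, passing the limit was not always enough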;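 also: 100% uses oxytocin at 75 nM as the full agonist control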
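Material: human OTR in CHO cells. Compound: 3.0 µM, one dose. Timing: compound 6 min at room temperature before oxytocin, 100 s read. Evaluation: % activation of max/min ratio relative to oxytocin controls. Replication: single well per compound, singlicate. Signal: Fluo-8 calcium dye fluorescence.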
TRPML3 ag: human mucolipin-3 channel agonism | activation, % at 3 µM | Q8TDD5 | 220,000 tested, 0.29% active | AID 1448 | HEK293 TRPML3-YFP, Fluo-8 calcium fluorescence; 100% = the carbachol control signal;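 active = activation above its plate's cutoff, the mean activation of the plate's test wells plus 3 SD, cut at about 12% in these data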;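 also: 0% = DMSO only wells and 100% = carbachol wells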
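Test system: HEK293 cells stably carrying human TRPML3-YFP; Doses: single dose, 3 µM final nominal compound, 0.3% DMSO final; Schedule: dye loading 1 h 37 °C then 30 min ambient, 125 s read; Technique: Fluo-8 calcium fluorescence; Benchmarks: high control carbachol 87 µM, low control DMSO.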
zfTRPN1 agonist: agonists of zebrafish TRPN1 channel; 220,000 tested, 0.18% active; activation, % at 3 µM; HEK293 zebrafish TRPN1-YFP, Fluo-8 calcium fluorescence; 100% = response to 87 µM carbachol;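 active = activation above its plate's cutoff, the mean activation of test wells on that plate plus 3 SD, cut at about 19% in these data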;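 also: 0% = DMSO alone and 100% = 87 µM carbachol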
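Assay system: Zebrafish TRPN1-YFP in HEK293 cells | Incubation: Dye loading 1 h at 37 °C, then 30 min room temperature | Measured by: Kinetic Fluo-8 fluorescence, ex 470-495, em 515-575 nm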
TRPN1 ag 2: zebrafish TRPN1 agonism as TRPML3 agonist counter-screen; shares compounds with TRPML3 ag; HEK293 zebrafish TRPN1-YFP, Fluo-8 calcium fluorescence; scaled: carbachol wells 100%, DMSO wells 0%; activation, % at 3 µM; 310 tested, 10% active;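 active = mean activation over replicates above a set limit taken from the earlier TRPN1 channel primary screen, cut at about 19% in these data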;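 also: 100% = carbachol and 0% = 0.3% DMSO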
TRPML3 ag conf: human TRPML3 agonism, confirmation; shares compounds with TRPML3 ag; HEK293 TRPML3-YFP, Fluo-8 calcium fluorescence; 100% set by carbachol, 0% by DMSO; activation, % at 3 µM; 310 tested, 80% active; AID 1526;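 active = activation above a set limit derived from the earlier primary screen, cut at about 12% in these data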
An asterisk follows results filed as active; . = no result shown.

SMILES	OXTR agonist	V1R ag counter	OXTR potentiator	TRPML3 ag	zfTRPN1 agonist	TRPN1 ag 2	TRPML3 ag conf
Cc1c(NC(=S)NC(=O)Cc2ccccc2)cccc1C(=O)O	0	0	-4	1	1	.	.
CCCN(C#N)c1nc(NCC)nc(NC(C)C)n1	-1	-1	-7	0	0	.	.
COc1ccc(S(=O)(=O)Nc2ccc(NC(C)=O)cc2)cc1	1	0	-4	0	1	.	.
CCc1ccc(/C=N/NC(=O)c2nnn(-c3nonc3N)c2C(C)C)cc1	55*	47*	-6	.	.	.	.
COc1ccc(-c2cc(-c3n[nH]c(=S)n3-c3ccccc3Cl)[nH]n2)cc1	1	0	6	0	0	.	.
Cc1cc(C)c(S(=O)(=O)N2CCCCC2)cc1N(C)S(=O)(=O)c1ccc(Cl)cc1	-1	0	-10	68*	0	-1	69*
COc1ccc(NC(=O)/C(C#N)=C/c2ccc(Br)o2)cc1	0	0	-3	0	1	.	.
O=C(NCCCN1CCOCC1)C1CCN(S(=O)(=O)c2cccc(C(F)(F)F)c2)CC1	1	0	-5	.	.	.	.
Cc1ccc(C(=O)NNC(=S)NC(=O)c2ccco2)cc1	45*	64*	-15	28*	18	39*	36*
Cc1cc(C)c(S(=O)(=O)c2c(C)cccc2C)c(OCC(C)C)n1	-1	0	-7	12*	0	0	43*
O=S(=O)(NC1CCCCCC1)c1cccc2cccnc12	-2	-2	-3	33*	-1	0	56*
Cc1cc2nc3c(=O)[nH]c(=O)[nH]c3nc2c([N+](=O)[O-])c1N	.	.	.	12*	15	7	5
CC(C)Cc1ccc(C(C)C(=O)OCC(=O)c2c[nH]c3ccccc23)cc1 (centres undefined)	28*	23*	-7	7	18	.	.
COc1ccccc1N1C(=O)c2cccc3c(C(=O)O)ccc(c23)C1=O	2	0	5	0	-1	.	.
Cc1ccc(CNc2ccc3c(c2)ncn3C(C)C)cc1	-1	3	-6	36*	13	36*	29*
CC1CCCC(C)N1C(=C(Cl)Cl)C(=C1SCCS1)[N+](=O)[O-] (centres undefined)	-2	0	-6	14*	0	10	55*
CC(=O)Nc1ccc(SCC(=O)N(C)C2CCS(=O)(=O)C2)cc1 (centres undefined)	1	0	-21	-1	-1	.	.
Cc1cccc(-c2noc(CN(C(C)C)S(=O)(=O)c3ccc(F)cc3)n2)c1	0	0	-20	75*	2	0	56*
CCOc1cccc(C2C(C(=O)c3ccco3)=C(O)C(=O)N2c2nnc(C)s2)c1 (centres undefined)	1	2	-7	.	.	.	.
CCn1c(SCC(=O)Nc2nccs2)nnc1-c1ccccn1	0	1	-7	.	.	.	.
Cc1ccc(C(=O)Nc2ccccc2Sc2ccccc2)cc1	-2	0	-7	0	-2	.	.
Cc1cc(NC(=O)COC(=O)C(Cc2ccccc2)NC(=O)c2ccco2)no1 (centres undefined)	-1	0	-10	18*	5	22*	24*
N=C1SCC(=O)N1c1ncc(Cc2ccccc2Cl)s1	.	.	.	137*	3	5	170*
Cc1cc(C)c(S(=O)(=O)Nc2ncccc2C)c(C)c1	0	1	-3	.	.	.	.
O=[N+]([O-])c1ccc(O)c(/C=N/n2c(CO)nc3ccccc32)c1	2	2	-12	2	4	.	.
